Results collected from several papers.
Protocols differ between the studies behind these lines.
CDK6 with cyclin D3: Cyclin-dependent kinase 6, with cyclin D3 (CDK6, Homo sapiens, UniProt Q00534)
CDK6 with cyclin D1: Cyclin-dependent kinase 6, with cyclin D1 (CDK6, Homo sapiens, UniProt Q00534)

| Structure (SMILES) | target | read-out | mode | technique | concentration | measurement | result |
| --- | --- | --- | --- | --- | --- | --- | --- |
| CC(C)(O)[C@H]1CC[C@H](Nc2ccc3ncc(-c4cccc(C(F)(F)F)c4)n3n2)CC1 | CDK6 with cyclin D3 | enzyme activity | inhibitor | – | 1 µM | remaining activity | 96.4% |
| O=C(Nc1cnn(-c2csc(C(=O)NC3COC3)c2)c1)Nc1c(F)cccc1Cl | CDK6 with cyclin D1 | enzyme activity | inhibitor | – | 5 µM | remaining activity | 105% |
| O=C1Nc2ccc(Cl)cc2C1=Cc1cc(Cl)c(O)c(Cl)c1 | CDK6 with cyclin D3 | cell-free assay | – | – | 0.5 µM | remaining signal | 94.1% |
| Cc1ccc(C(=O)NCc2ccsc2)cc1C#Cc1cn(C(C)C)c2ncnc(N)c12 | CDK6 with cyclin D3 | enzyme activity | inhibitor | – | 1 µM | activity vs control | 101% |
| O=C1NC(=O)c2cc(Nc3ccc(F)cc3)c(Nc3ccc(F)cc3)cc21 | CDK6 with cyclin D3 | cell-free assay | – | – | 0.5 µM | remaining signal | 89.9% |
| CC(C)(C)c1nc2c(s1)c1nc(N)ncc1c1ccc(NS(=O)(=O)c3c(F)cccc3F)c(F)c12 | CDK6 with cyclin D3 | enzyme activity | inhibitor | radiometric | 1 µM | remaining activity | 97% |
| Cn1cnc(Br)c1C1=CN(c2ncnc3[nH]cnc23)CCS1 | Cyclin-dependent kinase 6 (CDK6, Homo sapiens, UniProt Q00534) | enzyme activity | inhibitor | radiometric | 50 nM | inhibition | 22% |
| N#CCCc1ccc2c(c1)-c1[nH]c3ccc([N+](=O)[O-])cc3c1CC(=O)N2 | CDK6 with cyclin D1 | cell-free assay | – | – | 0.5 µM | remaining signal | 6.79% |
| CC(C)c1ccc(NC(=O)c2cccs2)c(-c2nc3ccccc3[nH]c2=O)c1 | CDK6 with cyclin D3 | enzyme activity | inhibitor | – | 1 µM | activity vs control | 114% |
| CCN(CC)CCNC(=O)c1c(C)[nH]c(/C=C2\C(=O)Nc3ccc(F)cc32)c1C | CDK6 with cyclin D3 | enzyme activity | inhibitor | – | 10 µM | inhibition | 73% |
| CCCS(=O)(=O)Nc1ccc(F)c(C(=O)c2c[nH]c3ncc(-c4ccc(Cl)cc4)cc23)c1F | CDK6 with cyclin D3 | enzyme activity | inhibitor | – | 1 µM | inhibition | < 10% |
| Cc1cnc(NC2CCOCC2)nc1-n1cnc(C(=O)NC(CN)c2cc(F)cc(Cl)c2)c1 (centres unmarked) | CDK6 with cyclin D3 | enzyme activity | inhibitor | radiometric | 1 µM | remaining activity | 31% |
| Cc1ccc(Nc2nccc(N(C)c3ccc4c(C)n(C)nc4c3)n2)cc1S(N)(=O)=O | CDK6 with cyclin D3 | enzyme activity | inhibitor | – | 0.3 µM | inhibition | -7% |
| O=C(Nc1cnn(-c2csc(C(=O)NC3COC3)c2)c1)Nc1ccccc1Cl | CDK6 with cyclin D1 | enzyme activity | inhibitor | – | 5 µM | remaining activity | 95.4% |
| CNC(=O)c1cc(Oc2ccc(NC(=O)Nc3ccc(Cl)c(C(F)(F)F)c3)cc2)ccn1 | CDK6 with cyclin D3 | enzyme activity | inhibitor | – | 10 µM | inhibition | -5% |
| CC(C)(C)c1nc(-c2cccc(NS(=O)(=O)c3c(F)cccc3F)c2F)c(-c2ccnc(N)n2)s1 | CDK6 with cyclin D1 | enzyme activity | inhibitor | radiometric | 1 µM | remaining activity | 104% |
| Cc1cc(NC(=O)c2cccc3cc(-c4cccc5[nH]nc(N)c45)ccc23)ccc1F | CDK6 with cyclin D3 | enzyme activity | inhibitor | – | 0.1 µM | activity vs control | 94% |
